Data as given in ChEMBL document CHEMBL4715682, “Potent trifluoromethoxy, trifluoromethylsulfonyl, trifluoromethylthio and pentafluorosulfanyl containing (1,3,4-oxadiazol-2-yl)benzamides against drug-resistant Gram-positive bacteria” (RSC Med Chem, 2020).
Values after ≈ are worked out from the molar mass of the structure shown. Active and inactive are the calls of the source. The calls are words filed in the database; no cut-off is given here.

What was measured:
[1] = test system: Staphylococcus aureus; assay: Antibacterial activity against vancomycin-resistant Staphylococcus aureus 10 assessed as inhibition of visible bacterial growth incubated for 18 to 20 hrs by CLSI method; assay type: functional; conditions: time 18-20 hrs
Outline: (§1)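 CLSI broth microdilution. Strains grown aerobically overnight on tryptic soy agar at 37 °C, adjusted to 0.5 McFarland and diluted in cation-adjusted Mueller–Hinton broth to about 5×10^5 CFU/mL. Compounds and control drugs serially diluted across the plate. Incubated aerobically at 37 °C for 18-20 h. MIC is the lowest concentration with no visible growth.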

[2] = test system: Staphylococcus aureus; assay: Antibacterial activity against methicillin-resistant Staphylococcus aureus NRS123 assessed as inhibition of visible bacterial growth incubated for 18 to 20 hrs by CLSI method; assay type: functional; conditions: time 18-20 hrs; outline: as §1
[3] = test system: Staphylococcus aureus; assay: Antibacterial activity against methicillin-sensitive Staphylococcus aureus ATCC 6538 assessed as inhibition of visible bacterial growth incubated for 18 to 20 hrs by CLSI method; assay type: functional; conditions: time 18-20 hrs; outline: as §1
[4] = test system: Streptococcus pneumoniae; assay: Antibacterial activity against cephalosporin-resistant Streptococcus pneumoniae ATCC 51916 assessed as inhibition of visible bacterial growth incubated for 18 to 20 hrs by CLSI method; assay type: functional; conditions: time 18-20 hrs; outline: as §1
[5] = test system: Staphylococcus aureus; assay: Synergistic antibacterial activity against methicillin-resistant Staphylococcus aureus ATCC 33592 assessed as fractional inhibitory concentration index in presence of linezolid by checkerboard assay; assay type: functional
[6] = test system: Staphylococcus aureus; assay: Antibacterial activity against methicillin-resistant Staphylococcus aureus NRS483 assessed as inhibition of visible bacterial growth incubated for 18 to 20 hrs by CLSI method; assay type: functional; conditions: time 18-20 hrs; outline: as §1
[7] = test system: Staphylococcus aureus; assay: Synergistic antibacterial activity against methicillin-resistant Staphylococcus aureus ATCC 33592 assessed as fractional inhibitory concentration index in presence of Vancomycin; assay type: functional
[8] = test system: Listeria monocytogenes; assay: Antibacterial activity against Listeria monocytogenes ATCC 19111 assessed as inhibition of visible bacterial growth incubated for 18 to 20 hrs by CLSI method; assay type: functional; conditions: time 18-20 hrs
Outline: (§2)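 Broth microdilution per CLSI. Strains grown aerobically overnight on TSA at 37 °C, suspended to 0.5 McFarland, diluted in CAMHB to about 5×10^5 CFU/mL. Agents serially diluted across plate; aerobic incubation 37 °C for 18-20 h. MIC = lowest concentration completely preventing visible growth.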

[9] = test system: Staphylococcus aureus; assay: Antibacterial activity against methicillin-resistant Staphylococcus aureus NRS386 assessed as inhibition of visible bacterial growth incubated for 18 to 20 hrs by CLSI method; assay type: functional; conditions: time 18-20 hrs; outline: as §1
[10] = test system: Staphylococcus aureus; assay: Antibacterial activity against methicillin-resistant Staphylococcus aureus USA400 infected in mouse J774 cells assessed as log reduction in intracellular growth at 16 ug/ml incubated for 18 to 22 hrs; assay type: functional; conditions: dose 16 µg/ml; time 18-22 hrs
Outline: (§3)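 J774 murine macrophages grown in DMEM with 10% FBS at 37 °C, 5% CO2. Cells infected with MRSA USA400 at MOI about 10:1 for 1 h, then washed with gentamicin to remove extracellular bacteria. Agents added at 8 or 16 μg/mL in triplicate, with DMSO vehicle control, for 24 h. Cells lysed with 0.1% Triton-X, lysates plated on tryptic soy agar, and CFU counted after 18-22 h at 37 °C. Analysed by two-way ANOVA with Dunnett's test.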

[11] = test system: J774; assay: Cytotoxicity against mouse J774 cells assessed as reduction in cell viability at 32 ug/ml incubated for 24 hrs by MTS assay; assay type: cell-based; conditions: j774, 24 h, dose 32 µg/ml
[12] = test system: Staphylococcus aureus; assay: Antibacterial activity against Staphylococcus aureus ATCC 25923 assessed as inhibition of visible bacterial growth incubated for 18 to 20 hrs by CLSI method; assay type: functional; conditions: time 18-20 hrs; outline: as §1
[13] = test system: Staphylococcus aureus; assay: Antibacterial activity against methicillin-resistant Staphylococcus aureus NRS384 assessed as inhibition of visible bacterial growth incubated for 18 to 20 hrs by CLSI method; assay type: functional; conditions: time 18-20 hrs; outline: as §1
[14] = test system: Staphylococcus aureus; assay: Antibacterial activity against methicillin-resistant Staphylococcus aureus NRS484 assessed as inhibition of visible bacterial growth incubated for 18 to 20 hrs by CLSI method; assay type: functional; conditions: time 18-20 hrs; outline: as §1
[15] = test system: Staphylococcus aureus; assay: Antibacterial activity against methicillin-resistant Staphylococcus aureus USA400 infected in mouse J774 cells assessed as log reduction in intracellular growth at 8 ug/ml incubated for 18 to 22 hrs; assay type: functional; conditions: dose 8 µg/ml; time 18-22 hrs; outline: as §3
[16] = test system: Staphylococcus aureus; assay: Synergistic antibacterial activity against methicillin-resistant Staphylococcus aureus ATCC 33592 assessed as fractional inhibitory concentration index in presence of daptomycin by checkerboard assay; assay type: functional
[17] = test system: Staphylococcus aureus; assay: Antibacterial activity against methicillin-resistant Staphylococcus aureus ATCC 33592 assessed as reduction in bacterial count at 3 x MIC incubated upto 24 hrs by time kill analysis; assay type: functional; conditions: time hrs <=24
Outline: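 Time-kill assay. […] Samples taken at 0, 2, 4, 8, 12 and 24 h, serially diluted in PBS and plated on tryptic soy agar. Viable CFU/mL counted after 18-20 h at 37 °C.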

[18] = test system: Staphylococcus aureus; assay: Antibacterial activity against vancomycin-resistant Staphylococcus aureus 12 assessed as inhibition of visible bacterial growth incubated for 18 to 20 hrs by CLSI method; assay type: functional; conditions: time 18-20 hrs; outline: as §1
[19] = test system: Staphylococcus aureus; assay: Antibacterial activity against methicillin-resistant Staphylococcus aureus NRS 119 assessed as inhibition of visible bacterial growth incubated for 18 to 20 hrs by CLSI method; assay type: functional; conditions: time 18-20 hrs; outline: as §1
[20] = test system: Enterococcus faecalis; assay: Antibacterial activity against vancomycin- resistant Enterococcus faecalis ATCC 51299 assessed as inhibition of visible bacterial growth incubated for 18 to 20 hrs by CLSI method; assay type: functional; conditions: time 18-20 hrs; outline: as §1
[21] = test system: Staphylococcus aureus; assay: Antibacterial activity against methicillin-resistant Staphylococcus aureus NRS385 assessed as inhibition of visible bacterial growth incubated for 18 to 20 hrs by CLSI method; assay type: functional; conditions: time 18-20 hrs; outline: as §1
[22] = test system: Enterococcus faecalis; assay: Antibacterial activity against vancomycin- resistant Enterococcus faecalis ATCC 700221 assessed as inhibition of visible bacterial growth incubated for 18 to 20 hrs by CLSI method; assay type: functional; conditions: time 18-20 hrs; outline: as §1
[23] = test system: Pseudomonas aeruginosa; assay: Antibacterial activity against Pseudomonas aeruginosa ATCC 27853 assessed as inhibition of visible bacterial growth at 16 ug/ml incubated for 18 to 20 hrs by CLSI method; assay type: functional, organism-based; conditions: dose 16.0 µg/ml, time 18-20 hrs; outline: as §1
[24] = test system: Staphylococcus epidermidis; assay: Antibacterial activity against Staphylococcus epidermidis NRS101 assessed as inhibition of visible bacterial growth incubated for 18 to 20 hrs by CLSI method; assay type: functional; conditions: time 18-20 hrs; outline: as §2
[25] = test system: Caco-2; assay: Cytotoxicity against human Caco2 cells assessed as reduction in cell viability at 128 ug/ml incubated for 2 hrs by MTS assay; assay type: cell-based; conditions: caco-2, 2 h, dose 128 µg/ml
[26] = test system: Escherichia coli; assay: Antibacterial activity against Escherichia coli ATCC 25404 assessed as inhibition of visible bacterial growth at 16 ug/ml incubated for 18 to 20 hrs by CLSI method; assay type: functional, organism-based; conditions: B ATCC 25404, dose 16.0 µg/ml, time 18-20 hrs; outline: as §1
[27] = test system: Streptococcus pneumoniae; assay: Antibacterial activity against […] Streptococcus pneumoniae ATCC 700677 assessed as inhibition of visible bacterial growth incubated for 18 to 20 hrs by CLSI method; assay type: functional; conditions: time 18-20 hrs; outline: as §1
[28] = test system: Staphylococcus aureus; assay: Bactericidal activity against methicillin-resistant Staphylococcus aureus ATCC 33592 assessed as reduction in bacterial growth incubated for 18 hrs by CLSI method; assay type: functional
[29] = Hemolytic activity in human RBC at 128 ug/ml incubated for 60 mins relative to control; assay type: ADME, cell-based, Erythrocyte; conditions: red blood cells (erythrocytes), dose 128 µg/ml, read-out: Activity
Outline: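 Single-donor human erythrocytes as a 5% v/v suspension in PBS. Compounds serially diluted in PBS, in triplicate, and incubated with RBCs at 37 °C for 60 min. PBS served as the negative control and Triton-X as the positive control. Samples spun at 4,000 rpm for 5 min and supernatant absorbance read at 540 nm. Percent hemolysis = 100×(sample−negative)/(positive−negative).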

[30] = test system: Staphylococcus aureus; assay: Antibacterial activity against methicillin-resistant Staphylococcus aureus NRS387 assessed as inhibition of visible bacterial growth incubated for 18 to 20 hrs by CLSI method; assay type: functional; conditions: time 18-20 hrs; outline: as §1
[31] = test system: Staphylococcus aureus; assay: Antibacterial activity against methicillin-sensitive Staphylococcus aureus NRS 107 assessed as inhibition of visible bacterial growth incubated for 18 to 20 hrs by CLSI method; assay type: functional; conditions: time 18-20 hrs; outline: as §1
[32] = test system: Staphylococcus aureus; assay: Antibacterial activity against methicillin-resistant Staphylococcus aureus NRS382 assessed as inhibition of visible bacterial growth incubated for 18 to 20 hrs by CLSI method; assay type: functional; conditions: time 18-20 hrs; outline: as §1
[33] = test system: Staphylococcus aureus; assay: Antibacterial activity against methicillin-resistant Staphylococcus aureus NRS383 assessed as inhibition of visible bacterial growth incubated for 18 to 20 hrs by CLSI method; assay type: functional; conditions: time 18-20 hrs; outline: as §1
[34] = test system: Staphylococcus aureus; assay: Antibacterial activity against methicillin-resistant Staphylococcus aureus ATCC 33592 assessed as inhibition of visible bacterial growth incubated for 18 to 20 hrs by CLSI method; assay type: functional; conditions: time 18-20 hrs; outline: as §1
[35] = test system: Acinetobacter baumannii; assay: Antibacterial activity against Acinetobacter baumannii ATCC 19606 RW4 assessed as inhibition of visible bacterial growth at 16 ug/ml incubated for 18 to 20 hrs by CLSI method; assay type: functional, organism-based; conditions: ATCC 19606 = CIP 70.34 = JCM 6841 RW4, dose 16.0 µg/ml, time 18-20 hrs; outline: as §1
[36] = test system: Staphylococcus aureus; assay: Synergistic antibacterial activity against methicillin-resistant Staphylococcus aureus ATCC 33592 assessed as fractional inhibitory concentration index in presence of methicillin by checkerboard assay; assay type: functional

## O=C(Nc1nnc(-c2cccs2)o1)c1ccc(SC(F)(F)F)cc1
[1]
  MIC: 0.5 µg/mL (≈ 1.35 µM)
[2]
  MIC: 0.5 µg/mL (≈ 1.35 µM)
[3]
  MIC: 0.5 µg/mL (≈ 1.35 µM)
[4]
  MIC: 0.25 µg/mL (≈ 0.673 µM)
[5]
  fractional inhibitory concentration index (FICI): 0.0625
[6]
  MIC: 0.5 µg/mL (≈ 1.35 µM)
[7]
  fractional inhibitory concentration index (FICI): 1
[8]
  MIC: 0.5 µg/mL (≈ 1.35 µM)
[9]
  MIC: 0.5 µg/mL (≈ 1.35 µM)
[10]
  Activity: 0.9 log10CFU/ml
[11]
  Activity: Non-Toxic
[12]
  MIC: 0.5 µg/mL (≈ 1.35 µM)
[13]
  MIC: 0.5 µg/mL (≈ 1.35 µM)
[14]
  MIC: 0.5 µg/mL (≈ 1.35 µM)
[15]
  Activity: 0.7 log10CFU/ml
[16]
  fractional inhibitory concentration index (FICI): 0.63
[17]
  Activity: 4.2 log10CFU/ml
[18]
  MIC: 0.5 µg/mL (≈ 1.35 µM)
[19]
  MIC: 0.5 µg/mL (≈ 1.35 µM)
[20]
  MIC: 4 µg/mL (≈ 10.8 µM)
[21]
  MIC: 2 µg/mL (≈ 5.39 µM)
[22]
  MIC: 4 µg/mL (≈ 10.8 µM)
[23]
  inhibition: inactive
[24]
  MIC: 0.25 µg/mL (≈ 0.673 µM)
[25]
  Activity: Non-Toxic
[26]
  inhibition: inactive
[27]
  MIC: 0.25 µg/mL (≈ 0.673 µM)
[28]
  MBC: 1 µg/mL (≈ 2.69 µM)
[29]
  hemolysis at 1 h, 128 ug/ml: 19%
[30]
  MIC: 0.125 µg/mL (≈ 0.337 µM)
[31]
  MIC: 0.25 µg/mL (≈ 0.673 µM)
[32]
  MIC: 0.5 µg/mL (≈ 1.35 µM)
[33]
  MIC: 0.25 µg/mL (≈ 0.673 µM)
[34]
  MIC: 0.5 µg/mL (≈ 1.35 µM)
[35]
  inhibition: inactive
[36]
  fractional inhibitory concentration index (FICI): 0.5
